Published values from different studies.
Lines come from different studies, so protocols differ.
Target: Histamine H2 receptor (HRH2, Homo sapiens, UniProt P25021)

The inhibition of `COCCOc1nc(-c2ccc(Cl)nc2)nc2c1CN(C(=O)c1ncn3ccccc13)CC2` is reported as -0.24% (ligand displacement; 10 µM).
For `O=C(c1ccc(F)cc1)N(Cc1ccccc1)C1CCCCC1`, the inhibition was -3% (cell-free assay; 10 µM).
`N#Cc1ccc(Nc2ccc3[nH]c(=O)[nH]c3c2)c(Cl)c1` gave an inhibition of 2.26% (cell-free assay; 10 µM).
`O=C1N=C(N2CCCCN2)S/C1=C\c1ccc(F)cc1O` has an inhibition of under 10% (ligand displacement, radioligand; 10 µM).
With `N#Cc1cc(Cn2c(N3CCCC3)nc3ccccc32)ccc1F` the inhibition was 64.1% (ligand displacement; 10 µM).
`N=C(NCCCCCCCCCCCCN)NCCCc1c[nH]cn1` has an Emax of 66% (GTPγS binding, agonist, radiometric; cell membranes).
With `Cc1nc(N)sc1CCCNC(=N)NCCCCCCCCNC(=N)NCCCc1sc(N)nc1C` the Emax was 52% (GTPγS binding, agonist, radiometric; cell membranes).
The inhibition of `CCCNc1nc2ccccc2n1Cc1ccc(Cl)cc1` is reported as 83.3% (ligand displacement; 10 µM).
`CCN(Cc1ccccc1C(F)(F)F)C(=O)C1CCN(S(=O)(=O)c2ccc3[nH]ncc3c2)CC1` gave an inhibition of 5% (ligand displacement, radioligand; 10 µM).
The inhibition of `CCN(CC)c1ccc(C2Nc3ccc(C(=O)c4ccccc4)cc3NC3=C2C(=O)CC(C)(C)C3)cc1` (stereo not drawn) is reported as 38% (ligand displacement, radioligand; 10 µM).
With `O=C(Nc1ccc(S(=O)(=O)N2CCC(Cl)CC2)cc1)c1ccc([N+](=O)[O-])o1` the inhibition was 10% (ligand displacement, radioligand; 10 µM).
`O=C(c1ccc(Cl)cc1)N(Cc1ccccc1)C1CCCCC1` has an inhibition of -27.3% (cell-free assay; 10 µM).
